Laboratory results from ChEMBL document CHEMBL5029148, “Discovery of Arylsulfonamides as Dual Orexin Receptor Agonists” (J Med Chem, 2021).
Blank lines part the entries; values can stand above or below the compound they belong to. Activity calls are given as the source filed them. No cut-off for these calls is given here.

Key:
[1] = test system: Mus musculus; experiment: Sleep modulation activity in mouse assessed as reduction in number of episodes of non-rapid eye movement sleep at 40 mg/kg, ip measured after 4 hrs post injection
[2] = test system: Mus musculus; experiment: Sleep modulation activity in mouse assessed as increase in time spent in wakefulness at 40 mg/kg, ip measured after 4 hrs post injection; type: functional, organism-based
In short: (§1)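 Twelve-month-old mice implanted under ketamine/xylazine with telemetric EEG/EMG electrodes, and allowed 7–10 days or more to recover. They were housed on 12-h light/dark (lights on 06:00) at 21–22°C. Counterbalanced crossover: 40 mg/kg i.p. in 0.3 ml saline or saline, given at ZT 4–4.5, at least 48 h apart. Manual 10-s epoch scoring (wake/NREM/REM) over 0–4 h gave % time, transitions, episode number and duration. Mean ± SEM.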

[3] = test system: Mus musculus; experiment: Sleep modulation activity in mouse assessed as decrease in time spent in non-rapid eye movement sleep at 40 mg/kg, ip measured after 4 hrs post injection; type: functional, organism-based
In short: as §1

[4] = test system: Mus musculus; experiment: Sleep modulation activity in mouse assessed as effect on number of episodes of rapid eye movement sleep at 40 mg/kg, ip measured after 4 hrs post injection; type: functional, organism-based
In short: as §1

[5] = test system: Mus musculus; experiment: Sleep modulation activity in mouse assessed as reduction in number of episodes of wake at 40 mg/kg, ip measured after 4 hrs post injection
[6] = test system: Mus musculus; experiment: Sleep modulation activity in mouse assessed as decrease in time spent in rapid eye movement sleep at 40 mg/kg, ip measured after 4 hrs post injection; type: functional, organism-based
In short: as §1

[7] = test system: Mus musculus; experiment: Sleep modulation activity in mouse assessed as reduction in transition between states by measuring stabilization of reduced sleep/wake fragmentation at 40 mg/kg, ip measured after 4 hrs post injection; type: functional, organism-based
In short: as §1

[8] = molecular target: T1, Orexin/Hypocretin receptor type 1 (Homo sapiens, UniProt O43613); experiment: Agonist activity at human OX1R stably expressed in CHO cells; type: functional, cell-based, CHO-RD-HGA16
T1 sequence (O43613 whole entry): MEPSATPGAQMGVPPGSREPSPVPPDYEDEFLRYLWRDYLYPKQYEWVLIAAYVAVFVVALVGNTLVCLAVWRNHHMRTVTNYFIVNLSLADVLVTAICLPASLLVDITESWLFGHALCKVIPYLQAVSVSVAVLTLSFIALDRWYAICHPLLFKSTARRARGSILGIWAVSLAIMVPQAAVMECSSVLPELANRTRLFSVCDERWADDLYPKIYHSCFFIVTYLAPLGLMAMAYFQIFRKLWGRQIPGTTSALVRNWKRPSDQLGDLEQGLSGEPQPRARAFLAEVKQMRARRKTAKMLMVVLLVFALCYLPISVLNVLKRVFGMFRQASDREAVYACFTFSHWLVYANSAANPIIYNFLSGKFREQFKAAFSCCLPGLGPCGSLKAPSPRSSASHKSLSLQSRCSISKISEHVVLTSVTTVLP

[9] = molecular target: T2, Orexin receptor type 2 (Homo sapiens, UniProt O43614); experiment: Agonist activity at human OX2R stably expressed in CHO RD-HGA16 cells assessed as fluorescence changes measured after 30 mins by calcium mobilization assay; type: functional, cell-based
T2 sequence (O43614 whole entry): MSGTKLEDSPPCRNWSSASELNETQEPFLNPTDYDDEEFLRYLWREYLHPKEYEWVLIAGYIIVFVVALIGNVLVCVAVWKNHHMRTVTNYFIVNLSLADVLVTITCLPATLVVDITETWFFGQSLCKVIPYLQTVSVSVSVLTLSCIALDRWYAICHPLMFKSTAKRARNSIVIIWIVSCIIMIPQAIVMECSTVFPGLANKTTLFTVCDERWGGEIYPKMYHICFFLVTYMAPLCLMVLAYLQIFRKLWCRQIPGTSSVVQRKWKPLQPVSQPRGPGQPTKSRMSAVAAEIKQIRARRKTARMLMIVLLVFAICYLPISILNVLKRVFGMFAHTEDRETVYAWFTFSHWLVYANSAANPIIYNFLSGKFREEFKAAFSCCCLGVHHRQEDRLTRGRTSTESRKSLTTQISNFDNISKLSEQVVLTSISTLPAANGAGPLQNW

[10] = molecular target: T1, Orexin/Hypocretin receptor type 1; experiment: Agonist activity at human OX1R stably expressed in CHO RD-HGA16 cells assessed as fluorescence changes measured after 30 mins by calcium mobilization assay; type: functional, cell-based
[11] = test system: Mus musculus; experiment: Sleep modulation activity in mouse assessed as increase in time spent in wakefulness during light phase at 40 to 60 mg/kg, ip measured up to 3 hrs of post injection; conditions: dose 40-60 mg/kg, time hrs <=3
[12] = test system: Mus musculus; experiment: Sleep modulation activity in mouse assessed as decrease in time spent in rapid eye movement sleep during light phase at 40 to 60 mg/kg, ip measured up to 3 hrs of post injection; conditions: dose 40-60 mg/kg, time hrs <=3
[13] = test system: Mus musculus; experiment: Sleep modulation activity in mouse assessed as decrease in time spent in non-rapid eye movement sleep during light phase at 30 to 300 nmol, icv measured up to 3 hrs of post injection; type: functional, organism-based; conditions: dose 30-300 nmol, time hrs <=3
[14] = test system: Mus musculus; experiment: Sleep modulation activity in mouse assessed as increase in time spent in wakefulness during light phase at 20 mg/kg, ip measured up to 6 hrs of post injection; type: functional, organism-based; conditions: time hrs <=6
[15] = test system: Mus musculus; experiment: Sleep modulation activity in mouse assessed as increase in time spent in wakefulness during light phase at 30 to 300 nmol, icv measured up to 3 hrs of post injection; type: functional, organism-based; conditions: dose 30-300 nmol, time hrs <=3
[16] = test system: Mus musculus; experiment: Sleep modulation activity in mouse assessed as increase in time spent in rapid eye movement sleep during light phase at 20 mg/kg, ip measured up to 6 hrs of post injection; type: functional, organism-based; conditions: time hrs <=6
[17] = molecular target: T2, Orexin receptor type 2; experiment: Agonist activity at human OX2R stably expressed in CHO cells; type: functional, cell-based, CHO-RD-HGA16

EC50 [10]: > 10 µM
SMILES: COc1ccc(-c2cccc(C(=O)NCc3ccccn3)c2)cc1S(=O)(=O)Nc1cccc(NCCNC(=O)c2cccc(C)c2)c1

EC50 [10]: > 10 µM
SMILES: COc1ccc(-c2cccc(C(=O)N(C)Cc3ccccc3)c2)cc1S(=O)(=O)Nc1cccc(NCCNC(=O)c2cccc(C)c2)c1

EC50 [10]: > 10 µM
SMILES: COc1ccc(-c2cccc(C(=O)N(C)c3ccccn3)c2)cc1S(=O)(=O)Nc1cccc(NCCNC(=O)c2cccc(C)c2)c1

EC50 [10]: > 10 µM
SMILES: COc1ccc(-c2cccc(C(=O)NCCN(C)C)c2)cc1S(=O)(=O)Nc1cccc(NCCNC(=O)c2cccc(C)c2)c1

EC50 [9]: 0.165 µM | EC50 [10]: 0.824 µM
SMILES: COc1ccc(-c2cccc(C(=O)N(C)C)c2)cc1S(=O)(=O)Nc1cccc(NCCNC(=O)c2ccccc2N(C)C)c1
Activity [11]: Active | Activity [12]: Active | Activity [13]: Active | Activity [14]: inactive | Activity [15]: Active | Activity [16]: inactive

EC50 [9]: 0.166 µM
SMILES: COc1ccc(-c2csc(C(=O)N(C)C)c2)cc1S(=O)(=O)Nc1cccc(NCCNC(=O)c2cccc(C)c2)c1

EC50 [9]: 0.376 µM | EC50 [10]: 0.666 µM
SMILES: COc1ccc(-c2cccc(C(=O)N(C)C)c2)cc1S(=O)(=O)Nc1cccc(NCC(C)NC(=O)c2cccc(C)c2)c1 (stereo not drawn)

EC50 [9]: 0.56 µM | EC50 [10]: > 10 µM
SMILES: COc1ccc(-c2cccc(CN(C)C)c2)cc1S(=O)(=O)Nc1cccc(NCCNC(=O)c2ccccc2N(C)C)c1

The next lines start with the compound.

SMILES: COc1ccc(-c2cccc(C(=O)N(C)Cc3ccncc3)c2)cc1S(=O)(=O)Nc1cccc(NCCNC(=O)c2cccc(C)c2)c1
Activity [1]: Active | Activity [2]: Active | Activity [3]: Active | Activity [4]: inactive | Activity [5]: Active | Activity [6]: Active | Activity [7]: Active

SMILES: COC(=O)N1CCC[C@H](NS(C)(=O)=O)[C@@H]1CO[C@H]1CC[C@@H](c2ccccc2)CC1 [DANAVOREXTON]
EC50 ([8]; read-out: EC50): > 30 µM

SMILES: COc1ccc(-c2cccc(C(=O)N(C)Cc3ccncc3)c2)cc1C(=O)Nc1cccc(NCCNC(=O)c2cccc(C)c2)c1
EC50 [9]: 0.863 µM | EC50 [10]: > 10 µM

SMILES: COc1ccc(CCC(=O)N(C)C)cc1S(=O)(=O)Nc1cccc(NCCNC(=O)c2cccc(C)c2)c1
EC50 [9]: > 10 µM

SMILES: COc1ccc(-c2cccc(C(=O)N(C)C)c2)cc1S(=O)(=O)Nc1cccc(CCNC(=O)c2ccccc2-n2nccn2)c1
EC50 ([8]; read-out: pEC50 (converted)): < 35.5 µM

SMILES: COc1ccc(-c2cccc(C(=O)N(C)C)c2)cc1S(=O)(=O)Nc1cccc(N2CCN(C(=O)c3cccc(C)c3)CC2)c1
EC50 [9]: > 10 µM | EC50 [10]: > 10 µM

SMILES: COc1ccc(-c2cccc(C(=O)N(C)C)c2)cc1S(=O)(=O)Nc1cccc(N2CCN(C(=O)c3ccccc3N(C)C)CC2)c1
EC50 [9]: > 10 µM | EC50 [10]: > 10 µM

SMILES: Cc1ccc(Cn2c(=N)n(CC(O)c3ccc(Cl)c(Cl)c3)c3ccccc32)cc1 (stereo not drawn)
EC50 ([8]; read-out: EC50): > 3.2 µM | EC50 [17]: > 3.2 µM

SMILES: COc1ccc(/C=C/C(=O)N(C)C)cc1S(=O)(=O)Nc1cccc(NCCNC(=O)c2cccc(C)c2)c1
EC50 [9]: > 10 µM

SMILES: COc1ccc(-c2cccc(C(=O)N(C)C)c2)cc1C(=O)Nc1cccc(NCCNC(=O)c2cccc(C)c2)c1
EC50 [9]: 1.27 µM | EC50 [10]: > 10 µM
